From ChEMBL document CHEMBL1641489, “Syntheses, structures and antibiotic activities of LpxC inhibitors based on the diacetylene scaffold” (Bioorg Med Chem, 2011)
Converted amounts (≈) assume the structure as drawn.

Tests used:
Escherichia coli [1] = experiment: Antibacterial activity against Escherichia coli W3110 by NCCLS assay; type: functional
How it was run: (§1)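 Broth microdilution MIC per NCCLS protocol, adapted to 96-well format in LB medium containing 5% DMSO; MIC taken as lowest concentration inhibiting bacterial growth.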

Escherichia coli [2] = experiment: Antibacterial activity against Escherichia coli W3110RL replaced with Rhizobium leguminosarum lpxC gene by NCCLS assay; type: functional
How it was run: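 MIC by the NCCLS protocol in LB medium with 5% DMSO. Strain: E. coli with native lpxC replaced by the R. leguminosarum gene.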

Escherichia coli [3] = experiment: Antibacterial activity against Escherichia coli W3110PA replaced with Pseudomonas aeruginosa lpxC gene by NCCLS assay; type: functional
How it was run: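 MIC by the NCCLS protocol in LB medium with 5% DMSO. Strain: W3110 with chromosomal lpxC swapped for P. aeruginosa lpxC. The swap was made by λ-red recombination in DY330 and moved into W3110 by P1vir transduction, selecting on LB/agar with 15 μg/mL L-161,240 and 10 mM sodium citrate.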

Pseudomonas aeruginosa = experiment: Antibacterial activity against Pseudomonas aeruginosa PAO1 by NCCLS assay; type: functional; how it was run: as §1
[4] = target: T1, UDP-3-O-acyl-N-acetylglucosamine deacetylase (Escherichia coli K-12, UniProt P0A725); experiment: Inhibition of Escherichia coli LpxC
T1 sequence (P0A725 whole entry): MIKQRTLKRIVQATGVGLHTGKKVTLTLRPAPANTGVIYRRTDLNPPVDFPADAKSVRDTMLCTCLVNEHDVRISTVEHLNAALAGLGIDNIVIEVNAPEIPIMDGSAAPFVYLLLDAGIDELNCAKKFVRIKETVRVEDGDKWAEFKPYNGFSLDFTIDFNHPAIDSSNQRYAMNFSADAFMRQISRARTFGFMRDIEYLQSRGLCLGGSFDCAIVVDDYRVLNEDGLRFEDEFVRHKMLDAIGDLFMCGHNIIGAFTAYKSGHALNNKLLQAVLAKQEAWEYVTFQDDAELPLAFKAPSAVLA

Row | Compound | MIC (Escherichia coli [1]) [µg/mL] | MIC (Escherichia coli [2]) [µg/mL] | MIC (Escherichia coli [3]) [µg/mL] | MIC (Pseudomonas aeruginosa) [µg/mL] | Ki ([4]; read-out: Ki) [nM] | Ki ([4]; read-out: Ki(app)) [nM]
1 | C[C@@H](O)[C@H](NC(=O)c1ccc(C#CC#Cc2ccccc2N)cc1)C(=O)NO | 0.5 (≈ 1.32 µM) | > 25 | 8.3 (≈ 22 µM) | 12.5 (≈ 33.1 µM) | – | –
2 | C[C@@H](O)[C@H](NC(=O)c1ccc(C#Cc2ccc(CN3CCOCC3)cc2)cc1)C(=O)NO | 0.2 (≈ 0.457 µM) | 125 (≈ 286 µM) | 1.3 (≈ 2.97 µM) | 1.6 (≈ 3.66 µM) | – | –
3 | C[C@H](O)[C@@H](NC(=O)c1ccc(C#CC#Cc2ccc(N)cc2)cc1)C(=O)NO | 3.1 (≈ 8.21 µM) | > 25 | > 25 | > 25 | – | –
4 | C[C@@H](O)[C@H](NC(=O)c1ccc(C#CC#Cc2ccc(N)cc2)cc1)C(=O)NO | 0.03 (≈ 0.0795 µM) | 3.9 (≈ 10.3 µM) | 0.5 (≈ 1.32 µM) | 0.5 (≈ 1.32 µM) | – | –
5 | C[C@@H](O)[C@@H](NC(=O)c1ccc(C#CC#Cc2ccc(N)cc2)cc1)C(=O)NO | 6.3 (≈ 16.7 µM) | > 25 | > 25 | > 25 | – | –
6 | C[C@@H](O)[C@H](NC(=O)c1ccc(C#CC#Cc2ccccc2)cc1)C(=O)NO | 0.05 (≈ 0.138 µM) | 6.3 (≈ 17.4 µM) | 0.7 (≈ 1.93 µM) | 0.7 (≈ 1.93 µM) | 0.18 | 0.55
7 | C[C@H](O)[C@H](NC(=O)c1ccc(C#CC#Cc2ccc(N)cc2)cc1)C(=O)NO | 0.07 (≈ 0.185 µM) | 12.5 (≈ 33.1 µM) | 0.8 (≈ 2.12 µM) | 0.9 (≈ 2.38 µM) | – | –
8 | C[C@@H](O)[C@H](NC(=O)c1ccc(C#CC#Cc2cccc(N)c2)cc1)C(=O)NO | 0.06 (≈ 0.159 µM) | 6.3 (≈ 16.7 µM) | 1.3 (≈ 3.44 µM) | 1.3 (≈ 3.44 µM) | – | –
